Where a name gives a salt, the structure may show the parent alone. The source made the active and inactive calls. No cut-off for these calls is given here.
Experiments:
K562 = assay: Antiproliferative activity against human K562 cells after 48 hrs by MTT assay; assay type: functional, cell-based; conditions: K562, 48 h
[1] = Antiproliferative activity against human HCC1428 cells after 48 hrs by MTT assay; assay type: functional, cell-based; conditions: HCC1428, 48 h
HT-29 = assay: Antiproliferative activity against human HT-29 cells after 48 hrs by MTT assay; assay type: functional, cell-based; conditions: HT-29, 48 h
HeLa = assay: Antiproliferative activity against human HeLa cells after 48 hrs by MTT assay; assay type: functional, cell-based
Bos taurus [2] = species: Bos taurus; assay: Inhibition of bovine brain tubulin polymerization at 5 uM measured every 1 min for 1 hr by spectrophotometric method
Procedure, shortened: (§1)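 Bovine brain tubulin (>97% pure) in G-PEM buffer (80 mM PIPES, 0.5 mM EGTA, 1.0 mM GTP, pH 6.9) with 0.1% DMSO, set up at 4 °C with or without compound, using a commercial HTS kit. Vincristine and taxol at 5 µM as controls. Polymerization followed by A340 every 1 min for 1 h at 37 °C.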

[3] = Cell cycle arrest in human HCC1428 cells assessed as accumulation at S phase at 1 uM after 24 hrs by propidium iodide staining based flow cytometry (reference value: 24.46%); assay type: functional
[4] = Cell cycle arrest in human HCC1428 cells assessed as accumulation at G2/M phase at 1 uM after 24 hrs by propidium iodide staining based flow cytometry (reference value: […]%); assay type: functional
Homo sapiens [5] = species: Homo sapiens; assay: Inhibition of alpha-tubulin polymerization in human HCC1428 cells at 1 uM after 24 hrs by confocal microscopic method; assay type: cell-based
Procedure, shortened: (§2)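 HCC1428 cells grown on glass coverslips and treated 24 h; 1 µM vincristine and DMSO as controls. Fixed in cold methanol/acetone (1:1) 5 min, then blocked 20 min in 3% goat serum with 0.1% Triton X-100. Stained with mouse anti-α-tubulin and a FITC secondary, DAPI 4 µg/mL 15 min. Imaged by confocal microscopy; three independent experiments.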

HCC1428 [6] = assay: Antiproliferative activity against human HCC1428 cells at 1 uM […] by RTCA; assay type: functional, cell-based
Procedure, shortened: (§3)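 Real-time impedance (xCELLigence RTCA DP) monitoring of HCC1428 cells plated at 2000 cells/well in E-plate 16. Cells kept in RPMI-1640 with 2% FBS at 37 °C, 5% CO2 throughout. Growth curves recorded over 84 h of compound exposure. Representative of three independent experiments.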

[7] = Cell cycle arrest in human HCC1428 cells assessed as accumulation at G1 phase at 1 uM after 24 hrs by propidium iodide staining based flow cytometry (reference value: 62.61%); assay type: functional
PC-3 = assay: Antiproliferative activity against paclitaxel-resistant human PC3 cells after 48 hrs by MTT assay; assay type: functional, cell-based; conditions: PC-3, 48 h
Homo sapiens [8] = species: Homo sapiens; assay: Inhibition of alpha-tubulin polymerization in human HCC1428 cells at 6 to 10 uM after 24 hrs by confocal microscopic method; assay type: cell-based; procedure, shortened: as §2
Homo sapiens [9] = species: Homo sapiens; assay: Inhibition of alpha-tubulin polymerization in human HCC1428 cells at 3 uM after 24 hrs by confocal microscopic method; assay type: cell-based; procedure, shortened: as §2
[10] = Cell cycle arrest in human HCC1428 cells assessed as accumulation at G1 phase at 6 uM after 24 hrs by propidium iodide staining based flow cytometry (reference value: 62.61%); assay type: functional
Homo sapiens [11] = species: Homo sapiens; assay: Inhibition of alpha-tubulin polymerization in human HCC1428 cells at 3 to 6 uM after 24 hrs by confocal microscopic method; assay type: cell-based; procedure, shortened: as §2
Bos taurus [12] = species: Bos taurus; assay: Inhibition of bovine brain tubulin polymerization at 5 to 10 uM measured every 1 min for 1 hr by spectrophotometric method; procedure, shortened: as §1
HCC1428 [13] = assay: Antiproliferative activity against human HCC1428 cells at 2 to 4 uM […] by RTCA; assay type: functional, cell-based; procedure, shortened: as §3
[14] = Cell cycle arrest in human HCC1428 cells assessed as accumulation at S phase at 3 uM after 24 hrs by propidium iodide staining based flow cytometry (reference value: 24.46%); assay type: functional
HCC1428 [15] = assay: Cell cycle arrest in human HCC1428 cells assessed as accumulation at G2/M phase after 24 hrs by propidium iodide staining based flow cytometry; assay type: functional
[16] = Cell cycle arrest in human HCC1428 cells assessed as accumulation at G2/M phase at 3 uM after 24 hrs by propidium iodide staining based flow cytometry (reference value: […]%); assay type: functional
[17] = Cell cycle arrest in human HCC1428 cells assessed as accumulation at G1 phase at 3 uM after 24 hrs by propidium iodide staining based flow cytometry (reference value: 62.61%); assay type: functional
[18] = Cell cycle arrest in human HCC1428 cells assessed as accumulation at S phase at 6 uM after 24 hrs by propidium iodide staining based flow cytometry (reference value: 24.46%); assay type: functional
[19] = Cell cycle arrest in human HCC1428 cells assessed as accumulation at G2/M phase at 6 uM after 24 hrs by propidium iodide staining based flow cytometry (reference value: […]%); assay type: functional

IC50 (K562) [µM]	IC50 (HT-29) [µM]	IC50 (HeLa) [µM]	SMILES	IC50 [1] [µM]	other results
25.3	15.9	26.8	Oc1ccc2c(c1)CCc1ccc(O)c(c1)Oc1ccc(cc1O)CCc1cccc(O)c1O2	22	–
–	–	–	CC(=O)O[C@H]1C(=O)[C@@]2(C)[C@H]([C@H](OC(=O)c3ccccc3)[C@]3(O)C[C@H](OC(=O)[C@H](O)[C@@H](NC(=O)c4ccccc4)c4ccccc4)C(C)=C1C3(C)C)[C@]1(OC(C)=O)CO[C@@H]1C[C@@H]2O	–	inhibition (Bos taurus [2]): inactive
–	–	–	CC[C@]1(O)C[C@H]2CN(CCc3c([nH]c4ccccc34)[C@@](C(=O)OC)(c3cc4c(cc3OC)N(C=O)[C@H]3[C@@](O)(C(=O)OC)[C@H](OC(C)=O)[C@]5(CC)C=CCN6CC[C@]43[C@@H]65)C2)C1 [VINCRISTINE]	–	inhibition (Bos taurus [2]): Active; Activity [3]: 6.96%; Activity [4]: 88.89%; inhibition (Homo sapiens [5]): Active; Activity (HCC1428 [6]): Active; Activity [7]: 4.15%
7.02	7.98	11.7	Oc1ccc2cc1Oc1ccc(cc1)CCc1ccc(O)c(c1)Oc1cccc(c1)CC2	10.7	IC50 (PC-3): 13.4 µM; inhibition (Homo sapiens [8]): Active; inhibition (Homo sapiens [9]): inactive
10.2	11.5	22.7	Oc1ccc2cc1Oc1ccc(cc1)CCc1ccc(O)c(c1)Oc1ccc(cc1)CC2	15.3	–
8.52	7.57	10.5	Oc1ccc2cc1Oc1ccc(cc1)CCc1cccc(O)c1Oc1ccc(cc1)CC2	9.25	IC50 (PC-3): 10.9 µM
29.9	20.1	28.3	Oc1ccc2cc1Oc1ccc(cc1)CCc1cc(O)c(c(O)c1)Oc1cccc(c1)CC2	25.2	–
14.1	7.98	15.9	Oc1ccc2c(c1)CCc1ccc(O)c(c1)Oc1ccc(cc1)CCc1cccc(O)c1O2	10.8	–
15.7	12.7	18.9	Oc1cc2ccc1Oc1cccc(c1)CCc1ccc(O)c(c1)Oc1ccc(cc1)CC2	22.4	–
6.16	7.51	10.4	Oc1cc2c(cc1O)Oc1c(O)cccc1CCc1ccc(cc1)Oc1cc(ccc1O)CC2	8.46	IC50 (PC-3): 7.7 µM
24.9	17	27.4	Oc1ccc2cc1Oc1ccc(cc1)CCc1cccc(O)c1Oc1ccc(cc1O)CC2	19.5	–
1.74	1.98	2.61	COc1cccc2c1Oc1cc(O)c(O)cc1CCc1ccc(O)c(c1)Oc1ccc(cc1)CC2	1.51	IC50 (PC-3): 5.51 µM; Activity [10]: 3.54%; inhibition (Homo sapiens [11]): Active; inhibition (Bos taurus [12]): Active; Activity (HCC1428 [13]): Active; Activity [14]: 23.66%; Activity (HCC1428 [15]): Dose-dependent effect; Activity [16]: 37.7%; Activity [17]: 38.6%; Activity [18]: 11.12%; Activity [19]: 85.34%
19.2	9.6	21.9	Oc1ccc2cc1Oc1ccc(cc1)/C=C\c1cccc(O)c1Oc1ccccc1CC2	17.1	–
6.06	11.6	15.8	Oc1cc2ccc1Oc1ccc(cc1)CCc1cccc(O)c1Oc1cccc(c1)CC2	7.69	–
10.9	12.4	19.5	Oc1ccc2cc1Oc1cccc(c1)CCc1ccc(O)c(c1)Oc1ccc(cc1O)CC2	19.5	–
15.6	14.8	29.4	Oc1ccc2cc1Oc1ccc(cc1)CCc1ccc(O)c(c1)Oc1ccc(cc1O)CC2	20.1	–
21.6	12.4	21.5	Oc1ccc2cc1Oc1ccc(cc1)CCc1cccc(O)c1Oc1ccccc1CC2	19	–
0.57	1.76	1.23	COc1cccc2c1C(=O)c1c(O)c3c(c(O)c1C2=O)C[C@@](O)(C(=O)CO)C[C@@H]3O[C@H]1C[C@H](N)[C@H](O)[C@H](C)O1 [DOXORUBICIN HYDROCHLORIDE]	1.77	IC50 (PC-3): 16.9 µM
